system: SK-MEL-5; assay: Growth inhibition of human SK-MEL-5 cells at 10 uM after 48 hrs by coulter counter analysis; assay type: functional; conditions: SK-MEL-5, 48 h, read-out: GI
Outline: (§1)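 Single-dose NCI 60-line panel screen of test compounds. Cells grown in RPMI 1640 with 10% FBS. Compounds dissolved in DMSO, then diluted in phosphate buffer saline (final DMSO below 1%). Wells run in duplicate at 6 × 10⁴ cells/ml. Controls held PBS and DMSO at matching dilutions. Incubation 48 h at 37 °C under humidified 5% CO2. Cells diluted tenfold in saline and counted by Coulter counter. Percent growth inhibition taken from mean-graph of treated-cell growth.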

| SMILES | inhibition of growth at 10 µM [%] |
| --- | --- |
| CCOC(=O)c1sc(NC(=O)C(C)N2CCCCC2)nc1C (stereo not drawn) | < 10 |

system: MCF7; assay: Growth inhibition of human MCF7 cells at 10 uM after 48 hrs by coulter counter analysis; assay type: functional; conditions: MCF7, 48 h, read-out: GI; outline: as §1

| SMILES | inhibition of growth at 10 µM [%] |
| --- | --- |
| CCOC(=O)c1sc(NC(=O)C(C)N2CCCCC2)nc1C (stereo not drawn) | < 10 |

system: UACC-62; assay: Growth inhibition of human UACC62 cells at 10 uM after 48 hrs by coulter counter analysis; assay type: functional; conditions: UACC-62, 48 h, read-out: GI
Outline: (§2)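 Single-dose screen in the NCI 60 cell line panel. Cells grown in RPMI 1640 with 10% FBS. Compounds dissolved in DMSO and diluted in phosphate buffered saline, final DMSO under 1%. Duplicate wells seeded from culture at 6 × 10⁴ cells/ml. Incubated 48 h at 37 °C, humidified, 5% CO2. Cells diluted tenfold in saline and Coulter-counted. Percent growth inhibition computed against PBS/DMSO controls.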

| SMILES | inhibition of growth at 10 µM [%] |
| --- | --- |
| CCOC(=O)c1sc(NC(=O)C(C)N2CCCCC2)nc1C (stereo not drawn) | < 10 |

system: HCT-15; assay: Growth inhibition of human HCT15 cells at 10 uM after 48 hrs by coulter counter analysis; assay type: functional; conditions: HCT-15, 48 h, read-out: GI; outline: as §1

| SMILES | inhibition of growth at 10 µM [%] |
| --- | --- |
| CCOC(=O)c1sc(NC(=O)C(C)N2CCCCC2)nc1C (stereo not drawn) | < 10 |

system: UO-31; assay: Growth inhibition of human UO31 cells at 10 uM after 48 hrs by coulter counter analysis; assay type: functional; conditions: UO-31, 48 h, read-out: GI; outline: as §2

| SMILES | inhibition of growth at 10 µM [%] |
| --- | --- |
| CCOC(=O)c1sc(NC(=O)C(C)N2CCCCC2)nc1C (stereo not drawn) | 13.4 |

system: SF-268; assay: Growth inhibition of human SF268 cells at 10 uM after 48 hrs by coulter counter analysis; assay type: functional; conditions: SF-268, 48 h, read-out: GI; outline: as §1

| SMILES | inhibition of growth at 10 µM [%] |
| --- | --- |
| CCOC(=O)c1sc(NC(=O)C(C)N2CCCCC2)nc1C (stereo not drawn) | < 10 |

system: SK-MEL-2; assay: Growth inhibition of human SK-MEL-2 cells at 10 uM after 48 hrs by coulter counter analysis; assay type: functional; conditions: SK-MEL-2, 48 h, read-out: GI; outline: as §1

| SMILES | inhibition of growth at 10 µM [%] |
| --- | --- |
| CCOC(=O)c1sc(NC(=O)C(C)N2CCCCC2)nc1C (stereo not drawn) | < 10 |

system: KM12; assay: Growth inhibition of human KM12 cells at 10 uM after 48 hrs by coulter counter analysis; assay type: functional; conditions: KM12, 48 h, read-out: GI; outline: as §1

| SMILES | inhibition of growth at 10 µM [%] |
| --- | --- |
| CCOC(=O)c1sc(NC(=O)C(C)N2CCCCC2)nc1C (stereo not drawn) | < 10 |

system: HCC 2998; assay: Growth inhibition of human HCC2998 cells at 10 uM after 48 hrs by coulter counter analysis; assay type: functional; conditions: HCC 2998, 48 h, read-out: GI; outline: as §1

| SMILES | inhibition of growth at 10 µM [%] |
| --- | --- |
| CCOC(=O)c1sc(NC(=O)C(C)N2CCCCC2)nc1C (stereo not drawn) | < 10 |

system: Malme-3M; assay: Growth inhibition of human MALME-3M cells at 10 uM after 48 hrs by coulter counter analysis; assay type: functional; conditions: read-out: GI; outline: as §1

| SMILES | inhibition of growth at 10 µM [%] |
| --- | --- |
| CCOC(=O)c1sc(NC(=O)C(C)N2CCCCC2)nc1C (stereo not drawn) | < 10 |

system: SF-539; assay: Growth inhibition of human SF539 cells at 10 uM after 48 hrs by coulter counter analysis; assay type: functional; conditions: SF-539, 48 h, read-out: GI; outline: as §1

| SMILES | inhibition of growth at 10 µM [%] |
| --- | --- |
| CCOC(=O)c1sc(NC(=O)C(C)N2CCCCC2)nc1C (stereo not drawn) | < 10 |

system: SR; assay: Growth inhibition of human SR cells at 10 uM after 48 hrs by coulter counter analysis; assay type: functional; conditions: read-out: GI; outline: as §2

| SMILES | inhibition of growth at 10 µM [%] |
| --- | --- |
| CCOC(=O)c1sc(NC(=O)C(C)N2CCCCC2)nc1C (stereo not drawn) | < 10 |

system: OVCAR-3; assay: Growth inhibition of human OVCAR3 cells at 10 uM after 48 hrs by coulter counter analysis; assay type: functional; conditions: OVCAR-3, 48 h, read-out: GI; outline: as §1

| SMILES | inhibition of growth at 10 µM [%] |
| --- | --- |
| CCOC(=O)c1sc(NC(=O)C(C)N2CCCCC2)nc1C (stereo not drawn) | < 10 |

system: NCI-H522; assay: Growth inhibition of human NCI-H522 cells at 10 uM after 48 hrs by coulter counter analysis; assay type: functional; conditions: NCI-H522, 48 h, read-out: GI; outline: as §1

| SMILES | inhibition of growth at 10 µM [%] |
| --- | --- |
| CCOC(=O)c1sc(NC(=O)C(C)N2CCCCC2)nc1C (stereo not drawn) | < 10 |

system: OVCAR-8; assay: Growth inhibition of human OVCAR8 cells at 10 uM after 48 hrs by coulter counter analysis; assay type: functional; conditions: OVCAR-8, 48 h, read-out: GI; outline: as §1

| SMILES | inhibition of growth at 10 µM [%] |
| --- | --- |
| CCOC(=O)c1sc(NC(=O)C(C)N2CCCCC2)nc1C (stereo not drawn) | < 10 |

system: OVCAR-5; assay: Growth inhibition of human OVCAR5 cells at 10 uM after 48 hrs by coulter counter analysis; assay type: functional; conditions: OVCAR-5, 48 h, read-out: GI; outline: as §1

| SMILES | inhibition of growth at 10 µM [%] |
| --- | --- |
| CCOC(=O)c1sc(NC(=O)C(C)N2CCCCC2)nc1C (stereo not drawn) | < 10 |

system: ACHN; assay: Growth inhibition of human ACHN cells at 10 uM after 48 hrs by coulter counter analysis; assay type: functional; conditions: read-out: GI; outline: as §1

| SMILES | inhibition of growth at 10 µM [%] |
| --- | --- |
| CCOC(=O)c1sc(NC(=O)C(C)N2CCCCC2)nc1C (stereo not drawn) | < 10 |

system: COLO 205; assay: Growth inhibition of human COLO205 cells at 10 uM after 48 hrs by coulter counter analysis; assay type: functional; conditions: COLO 205, 48 h, read-out: GI; outline: as §1

| SMILES | inhibition of growth at 10 µM [%] |
| --- | --- |
| CCOC(=O)c1sc(NC(=O)C(C)N2CCCCC2)nc1C (stereo not drawn) | < 10 |

— ChEMBL document CHEMBL2040727, “Substituted thiazoles VI. Synthesis and antitumor activity of new 2-acetamido- and 2 or 3-propanamido-thiazole analogs” (2012)
